According to ChEMBL document CHEMBL1134105, “Enantioselective synthesis and complement inhibitory assay of A/B-ring partial analogues of oleanolic acid” (Bioorg Med Chem Lett, 2001):
Calls of active or inactive are those of the source. The rule behind the calls is not given here.

Tests used:
[1] = In vitro therapeutic index (IC50 cytotoxicity/ IC50 complement inhibition) was determined; type: functional
SK-MEL [2] = experiment: Cytotoxicity against human malignant melanoma cell line SK-MEL; type: functional, cell-based
How it was run: (§1)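 SK-MEL human malignant melanoma cells, 25,000 per well, were exposed to compound solutions for 72 h. Viable cells were counted by neutral red uptake: cells were washed with saline, incubated 1.5 h in 0.17% neutral red in serum-free RPMI, then washed again to remove extracellular dye.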

Homo sapiens [3] = organism: Homo sapiens; experiment: In vitro concentration required to inhibit classical pathway complement induced hemolysis in human; type: functional
How it was run: (§2)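 Classical pathway complement inhibition was tested in vitro; IC50 values are means of three experiments with standard deviation.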

SK-MEL [4] = experiment: Cytotoxicity against human malignant melanoma cell line SK-MEL; NA= not active; type: functional, cell-based; how it was run: as §1
Homo sapiens [5] = organism: Homo sapiens; experiment: In vitro concentration required to inhibit classical pathway complement induced hemolysis in human; NA= not active; type: functional; how it was run: as §2
[6] = In vitro therapeutic index (IC50 cytotoxicity/ IC50 complement inhibition) was determined; ND=not active; type: functional

| SMILES | TI [1] | IC50 (SK-MEL [2]) [µM] | IC50 (Homo sapiens [3]) [µM] | IC50 (SK-MEL [4]) | IC50 (Homo sapiens [5]) | TI [6] |
| --- | --- | --- | --- | --- | --- | --- |
| CC1(C)C2CCC[C@H](/C=C/c3ccccc3C(=O)O)[C@@]2(C)CC[C@@H]1O (stereo partly specified) | 0.6 | 380 | 633 | – | – | – |
| CC1(C)CC[C@]2(C(=O)O)CC[C@]3(C)C(=CC[C@@H]4[C@@]5(C)CC[C@H](O)C(C)(C)[C@@H]5CC[C@]43C)[C@@H]2C1 [OLEANOLIC_ACID] | 1.55 | – | – | – | – | – |
| COC(=O)c1ccc(/C=C/[C@H]2CCCC3C(C)(C)[C@@H](O)CC[C@@]32C)cc1 (stereo partly specified) | – | – | – | Not Active | Not Active | – |
| COc1ccc(CO[C@H]2CC[C@]3(C)CC(Cc4cccc(C(=O)O)c4)CCC3C2(C)C)cc1 (single isomer, unassigned) | 0.4 | 180 | 488 | – | – | – |
| CC1(C)C2CCC[C@H](/C=C/c3ccccc3C#N)[C@@]2(C)CC[C@@H]1O (stereo partly specified) | – | 155 | – | – | Not Active | – |
| COc1ccc(CO[C@H]2CC[C@]3(C)CC(Cc4ccc(C(=O)O)cc4)CCC3C2(C)C)cc1 (single isomer, unassigned) | – | 200 | – | – | Not Active | inactive |
| COc1ccc(CO[C@H]2CC[C@]3(C)C[C@H](Cc4ccccc4C(=O)O)CCC3C2(C)C)cc1 (stereo partly specified) | – | 166 | – | – | Not Active | – |
| CC1(C)C2CCC(Cc3ccc(C(=O)O)cc3)C[C@@]2(C)CC[C@@H]1O (single isomer, unassigned) | 0.6 | 378 | 610 | – | – | – |
| CC1(C)C2CCC[C@H](/C=C/c3cccc(C(=O)O)c3)[C@@]2(C)CC[C@@H]1O (stereo partly specified) | 0.5 | 269 | 550 | – | – | – |
| CC1(C)C2CCC[C@H](/C=C/c3ccc(C(=O)O)cc3)[C@@]2(C)CC[C@@H]1O (stereo partly specified) | 0.6 | 380 | 623 | – | – | – |
| CC1(C)C2CC[C@@H](Cc3ccccc3C(=O)O)C[C@@]2(C)CC[C@@H]1O (stereo partly specified) | 0.8 | 484 | 616 | – | – | – |
| CC1(C)C2CCC(Cc3cccc(C(=O)O)c3)C[C@@]2(C)CC[C@@H]1O (single isomer, unassigned) | 0.6 | 333 | 601 | – | – | – |
